In ChEMBL document CHEMBL1155272, “Nucleoside-5'-monophosphates as prodrugs of adenosine A2A receptor agonists activated by ecto-5'-nucleotidase” (J Med Chem, 2009):

Legend:
[1] = target: T1, Adenosine receptor A1 (Rattus norvegicus, UniProt P25099); experiment: Displacement of [3H]CCPA from adenosine A1 receptor in rat brain cortical membrane after 90 mins
T1 sequence (P25099 whole entry): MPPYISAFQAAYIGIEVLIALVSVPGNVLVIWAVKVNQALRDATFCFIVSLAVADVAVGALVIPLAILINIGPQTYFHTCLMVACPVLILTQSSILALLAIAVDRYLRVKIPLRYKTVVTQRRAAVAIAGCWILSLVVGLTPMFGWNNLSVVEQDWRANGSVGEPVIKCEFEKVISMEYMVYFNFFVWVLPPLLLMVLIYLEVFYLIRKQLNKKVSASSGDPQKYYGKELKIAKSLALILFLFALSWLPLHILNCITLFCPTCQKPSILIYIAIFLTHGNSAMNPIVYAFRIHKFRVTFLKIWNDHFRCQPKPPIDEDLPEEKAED

[2] = target: Adenosine receptor A2a (Rattus norvegicus, UniProt P30543); experiment: Displacement of [3H]CGS21680 from adenosine A2A receptor in rat brain striatal membrane after 60 mins; assay type: cell membranes
[3] = target: T2, Adenosine receptor A3 (Homo sapiens, UniProt P0DMS8); experiment: Displacement of [3H]PSB-11 from human recombinant adenosine A3 receptor expressed in CHO cells after 60 mins; assay type: cell-based
T2 sequence (P0DMS8 whole entry): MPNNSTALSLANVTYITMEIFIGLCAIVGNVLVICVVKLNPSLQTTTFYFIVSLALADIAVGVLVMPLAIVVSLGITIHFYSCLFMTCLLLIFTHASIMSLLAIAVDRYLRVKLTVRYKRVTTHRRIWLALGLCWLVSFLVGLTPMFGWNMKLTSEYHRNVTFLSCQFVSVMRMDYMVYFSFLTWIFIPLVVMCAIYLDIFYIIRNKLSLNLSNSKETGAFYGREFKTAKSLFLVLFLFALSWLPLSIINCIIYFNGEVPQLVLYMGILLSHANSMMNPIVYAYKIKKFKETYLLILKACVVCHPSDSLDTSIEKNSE
Summary of the method: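 Membranes from CHO cells expressing human A3 receptor (30–50 μg protein), pretreated 10–15 min with 0.12 IU/mL adenosine deaminase. [3H]PSB-11 1.0 nM, 60 min at rt, 2.5% DMSO final. Six to seven concentrations over 3 log units. At least 2–3 experiments in duplicate.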

[4] = Prodrug stability in C57/Bl6 mouse CD4+ T cells expressing ecto-5'-nucleotidase assessed as compound remaining at 5 mM after 18 hrs by LC/MS analysis; assay type: ADME, cell-based; details: t-cell, 5000 µM
Summary of the method: (§1)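 Splenic CD4+ T cells (wild-type or ecto-5'-NT knockout C57/Bl6), about 4×10^5 cells in 200 μL, were stimulated with anti-CD3/anti-CD28 for 18 h with prodrug at initial 10, 5 or 2.5 mM. Prodrug and released nucleoside in the supernatant were quantified by LC-MS/MS (C18, water/methanol with 2 mM ammonium acetate, ESI negative MRM). Each is expressed as a percentage of the total.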

[5] = Prodrug stability in C57/Bl6 mouse CD4+ T cells expressing ecto-5'-nucleotidase assessed as formation of 2-(cyclohexylmethylthio)adenosine at 10 mM after 18 hrs by LC/MS analysis; assay type: ADME, cell-based; details: t-cell, 10000 µM, in the assay text read “2-(cyclohexylethylthio)adenosine” for “2-(cyclohexylmethylthio)adenosine”
Summary of the method: as §1

[6] = Prodrug stability in C57/Bl6 mouse CD4+ T cells expressing ecto-5'-nucleotidase assessed as formation of 2-(cyclohexylmethylthio)adenosine at 2.5 mM after 18 hrs by LC/MS analysis; assay type: ADME, cell-based; details: t-cell, 2500 µM
Summary of the method: as §1

[7] = Prodrug stability in ecto-5'-nucleotidase knockout C57/Bl6 mouse CD4+ T cells expressing ecto-5'-nucleotidase assessed as formation of 2-(cyclohexylmethylthio)adenosine at 2.5 mM after 18 hrs by LC/MS analysis; assay type: ADME, cell-based; details: t-cell, 2500 µM
Summary of the method: as §1

[8] = Prodrug stability in ecto-5'-nucleotidase knockout C57/Bl6 mouse CD4+ T cells expressing ecto-5'-nucleotidase assessed as formation of 2-(cyclohexylmethylthio)adenosine at 5 mM after 18 hrs by LC/MS analysis; assay type: ADME, cell-based; details: t-cell, 5000 µM
Summary of the method: as §1

[9] = Prodrug stability in C57/Bl6 mouse CD4+ T cells expressing ecto-5'-nucleotidase assessed as compound remaining at 10 mM after 18 hrs by LC/MS analysis; assay type: ADME, cell-based; details: t-cell, 10000 µM
Summary of the method: as §1

[10] = Prodrug stability in C57/Bl6 mouse CD4+ T cells expressing ecto-5'-nucleotidase assessed as compound remaining at 2.5 mM after 18 hrs by LC/MS analysis; assay type: ADME, cell-based; details: t-cell, 2500 µM
Summary of the method: as §1

[11] = Prodrug stability in ecto-5'-nucleotidase knockout C57/Bl6 mouse CD4+ T cells assessed as compound remaining at 2.5 mM after 18 hrs by LC/MS analysis; assay type: ADME, cell-based; details: t-cell, 2500 µM
Summary of the method: as §1

[12] = Prodrug stability in ecto-5'-nucleotidase knockout C57/Bl6 mouse CD4+ T cells assessed as compound remaining at 5 mM after 18 hrs by LC/MS analysis; assay type: ADME, cell-based; details: t-cell, 5000 µM
Summary of the method: as §1

[13] = Prodrug stability in C57/Bl6 mouse CD4+ T cells expressing ecto-5'-nucleotidase assessed as formation of 2-(cyclohexylethylthio)adenosine at 5 mM after 18 hrs by LC/MS analysis; details: t-cell, 5000 µM
[14] = Prodrug stability in ecto-5'-nucleotidase knockout C57/Bl6 mouse CD4+ T cells assessed as compound remaining at 10 mM after 18 hrs by LC/MS analysis; assay type: ADME, cell-based; details: t-cell, 10000 µM
Summary of the method: as §1

[15] = Antiinflammatory activity in C57/Bl6 mouse CD4+ T cells assessed as inhibition of anti-CD3/anti-CD28 antibody-stimulated INFgamma production after 18 hrs by ELISA; assay type: functional, cell-based; details: C57/Bl6, T-cell
Summary of the method: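 Splenic CD4+ T cells from male C57/Bl6 mice (8–12 wk) were isolated by magnetic CD4 beads, resuspended in Panserin 413, and stimulated on plates coated with 0.4 μg/mL anti-CD3 and 2.5 μg/mL anti-CD28 for 18 h, with compound added together with the antibodies. IFN-γ in the supernatant was measured by ELISA, and EC50 was taken from dose-response curves.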

[16] = Prodrug stability in ecto-5'-nucleotidase knockout C57/Bl6 mouse CD4+ T cells expressing ecto-5'-nucleotidase assessed as formation of 2-(cyclohexylmethylthio)adenosine at 10 mM after 18 hrs by LC/MS analysis; assay type: ADME, cell-based; details: t-cell, 10000 µM
Summary of the method: as §1

Chain of Adenosine receptor A2a (P30543 whole entry): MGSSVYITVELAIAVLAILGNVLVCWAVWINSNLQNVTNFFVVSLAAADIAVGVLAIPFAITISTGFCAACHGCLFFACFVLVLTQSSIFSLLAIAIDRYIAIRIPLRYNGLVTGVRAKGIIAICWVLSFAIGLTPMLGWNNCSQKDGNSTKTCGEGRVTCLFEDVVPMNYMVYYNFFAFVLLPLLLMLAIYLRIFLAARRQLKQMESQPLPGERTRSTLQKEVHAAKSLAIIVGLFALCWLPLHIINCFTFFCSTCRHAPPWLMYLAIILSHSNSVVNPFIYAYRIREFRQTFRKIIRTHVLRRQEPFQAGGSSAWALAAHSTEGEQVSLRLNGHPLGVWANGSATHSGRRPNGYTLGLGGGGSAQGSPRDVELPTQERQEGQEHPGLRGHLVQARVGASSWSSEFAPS

| Compound | Ki [1] [nM] | Ki [2] [nM] | Ki [3] [nM] | further results |
| --- | --- | --- | --- | --- |
| C=CCSc1nc(N)c2ncn([C@@H]3O[C@H](CO)[C@@H](O)[C@H]3O)c2n1 | 532 | 1520 | 6640 |  |
| Nc1nc(SCCC2OCCO2)nc2c1ncn2[C@@H]1O[C@H](CO)[C@@H](O)[C@H]1O | 1140 | 1160 | 3450 |  |
| Nc1nc(SCCC2COCCO2)nc2c1ncn2[C@@H]1O[C@H](CO)[C@@H](O)[C@H]1O (stereo partly specified) | 454 | 1100 | 1330 |  |
| Nc1nc(SCC2CCCCC2)nc2c1ncn2[C@@H]1O[C@H](CO)[C@@H](O)[C@H]1O |  | 709 | 1720 |  |
| CCCSc1nc(N)c2ncn([C@@H]3O[C@H](CO)[C@@H](O)[C@H]3O)c2n1 | 1270 | 1350 |  |  |
| Nc1nc(SCc2ccccc2)nc2c1ncn2[C@@H]1O[C@H](CO)[C@@H](O)[C@H]1O | 927 | 606 | 120 |  |
| Nc1nc(SCCC2CCCCC2)nc2c1ncn2[C@@H]1O[C@H](COP(=O)(O)O)[C@@H](O)[C@H]1O |  |  |  | Stability [4]: 87.2%; Activity [5]: 15%; Activity [6]: 10.8%; Activity [7]: 2.7%; Activity [8]: 4.7%; Stability [9]: 85%; Stability [10]: 89.2%; Stability [11]: 97.3%; Stability [12]: 95.3%; Activity [13]: 12.8%; Stability [14]: 94.7%; EC50 [15]: 5700 nM; Activity [16]: 5.3% |
| CCCCCCSc1nc(N)c2ncn([C@@H]3O[C@H](CO)[C@@H](O)[C@H]3O)c2n1 | 256 | 542 | 2320 |  |
| C#CCSc1nc(N)c2ncn([C@@H]3O[C@H](CO)[C@@H](O)[C@H]3O)c2n1 | 555 | 2900 | 6990 |  |
| Nc1nc(SCCC2CCCCC2)nc2c1ncn2[C@@H]1O[C@H](CO)[C@@H](O)[C@H]1O | 400 |  | 3640 | EC50 [15]: 50 nM |
| Nc1nc(SC2CCCCC2)nc2c1ncn2[C@@H]1O[C@H](CO)[C@@H](O)[C@H]1O | 139 | 2480 | ≥ 10000 |  |
| Nc1nc(SC2CCCC2)nc2c1ncn2[C@@H]1O[C@H](CO)[C@@H](O)[C@H]1O | 994 | 793 | 10400 |  |
| Nc1nc(SCCc2ccccc2)nc2c1ncn2[C@@H]1O[C@H](CO)[C@@H](O)[C@H]1O |  | 18.5 | 1810 |  |
